Columns and labels:
Format in all cases: functional
HT-29 = test: Growth inhibition of human HT-29 cells incubated for 48 hrs by sulforhodamine B assay
Summary of the method: (§1)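 NCI60 panel at the NCI Developmental Therapeutics Program. Only compounds active in the 10 µM screen went to dose-response testing. GI50, the concentration giving 50% of maximal inhibition of proliferation, and TGI, the concentration giving total growth inhibition, were derived from the dose-response curves.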

NCI/ADR-RES = test: Growth inhibition of human NCI/ADR-RES cells assessed as cell growth at 1 uM incubated for 48 hrs by sulforhodamine B assay relative to control; details: read-out: Activity
NCI-H23 = test: Growth inhibition of human NCI-H23 cells incubated for 48 hrs by sulforhodamine B assay; summary of the method: as §1
SR = test: Growth inhibition of human SR cells assessed as cell growth at 100 uM incubated for 48 hrs by sulforhodamine B assay relative to control; details: read-out: Activity
Hs-578T = test: Growth inhibition of human Hs-578T cells assessed as cell growth at 1 uM incubated for 48 hrs by sulforhodamine B assay relative to control; details: read-out: Activity
HOP-62 = test: Growth inhibition of human HOP-62 cells assessed as cell growth at 0.01 uM incubated for 48 hrs by sulforhodamine B assay relative to control; details: read-out: Activity
SN12C [1] = test: Growth inhibition of human SN12C cells assessed as cell growth at 100 uM incubated for 48 hrs by sulforhodamine B assay relative to control; details: read-out: Activity
SN12C [2] = test: Growth inhibition of human SN12C cells incubated for 48 hrs by sulforhodamine B assay; details: for CC50: read-out: LC50 (the source's name)
Summary of the method: (§2)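 NCI DTP 60-line human tumour panel. Dose-response curves were run only for ligands active in the initial 10 µM screen. GI50 (concentration giving 50% of maximal inhibition of proliferation) and TGI (concentration giving total growth inhibition) were derived from these curves.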

MDA-MB-435 = test: Growth inhibition of human MDA-MB-435 cells assessed as cell growth at 0.1 uM incubated for 48 hrs by sulforhodamine B assay relative to control; details: read-out: Activity
SF-295 [3] = test: Growth inhibition of human SF-295 cells incubated for 48 hrs by sulforhodamine B assay; summary of the method: as §2
NCI-H460 = test: Growth inhibition of human NCI-H460 cells assessed as cell growth at 1 uM incubated for 48 hrs by sulforhodamine B assay relative to control; details: read-out: Activity
SK-MEL-2 = test: Growth inhibition of human SK-MEL-2 cells incubated for 48 hrs by sulforhodamine B assay; summary of the method: as §2
SF-539 [4] = test: Growth inhibition of human SF-539 cells assessed as cell growth at 0.01 uM incubated for 48 hrs by sulforhodamine B assay relative to control; details: read-out: Activity
KM12 = test: Growth inhibition of human KM12 cells assessed as cell growth at 0.01 uM incubated for 48 hrs by sulforhodamine B assay relative to control; details: read-out: Activity
A498 [5] = test: Growth inhibition of human A498 cells assessed as cell growth at 0.01 uM incubated for 48 hrs by sulforhodamine B assay relative to control; details: read-out: Activity
Summary of the method: (§3)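 NCI Developmental Therapeutics Program NCI60 panel. Compounds that were active in the 10 µM one-dose screen went on to dose–response testing. Growth at each concentration is expressed relative to untreated control (100%). GI50 (concentration giving 50% of maximal inhibition of proliferation) and TGI (concentration giving total growth inhibition) were derived from the curves.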

MCF7 = test: Growth inhibition of human MCF7 cells assessed as cell growth at 0.1 uM incubated for 48 hrs by sulforhodamine B assay relative to control; details: read-out: Activity
SNB-19 = test: Growth inhibition of human SNB-19 cells assessed as cell growth at 1 uM incubated for 48 hrs by sulforhodamine B assay relative to control; details: read-out: Activity
ACHN = test: Growth inhibition of human ACHN cells assessed as cell growth at 0.1 uM incubated for 48 hrs by sulforhodamine B assay relative to control; details: read-out: Activity
SF-268 = test: Growth inhibition of human SF-268 cells assessed as cell growth at 100 uM incubated for 48 hrs by sulforhodamine B assay relative to control; details: read-out: Activity
UACC-62 = test: Growth inhibition of human UACC-62 cells assessed as cell growth at 100 uM incubated for 48 hrs by sulforhodamine B assay relative to control; details: read-out: Activity
RXF 393 = test: Growth inhibition of human RXF 393 cells assessed as cell growth at 0.1 uM incubated for 48 hrs by sulforhodamine B assay relative to control; details: read-out: Activity
RPMI-8226 = test: Growth inhibition of human RPMI-8226 cells assessed as cell growth at 0.01 uM incubated for 48 hrs by sulforhodamine B assay relative to control; details: read-out: Activity
SF-539 [6] = test: Growth inhibition of human SF-539 cells assessed as cell growth at 100 uM incubated for 48 hrs by sulforhodamine B assay relative to control; details: read-out: Activity
COLO 205 = test: Growth inhibition of human COLO 205 cells incubated for 48 hrs by sulforhodamine B assay; summary of the method: as §3
SF-539 [7] = test: Growth inhibition of human SF-539 cells assessed as cell growth at 1 uM incubated for 48 hrs by sulforhodamine B assay relative to control; details: read-out: Activity
SW-620 = test: Growth inhibition of human SW-620 cells assessed as cell growth at 0.01 uM incubated for 48 hrs by sulforhodamine B assay relative to control; details: read-out: Activity
MDA-MB-231 = test: Growth inhibition of human MDA-MB-231 cells assessed as cell growth at 0.1 uM incubated for 48 hrs by sulforhodamine B assay relative to control; details: read-out: Activity
LOX IMVI = test: Growth inhibition of human LOX IMVI cells incubated for 48 hrs by sulforhodamine B assay; summary of the method: as §1
SNB-75 = test: Growth inhibition of human SNB-75 cells assessed as cell growth at 1 uM incubated for 48 hrs by sulforhodamine B assay relative to control; details: read-out: Activity
PC-3 = test: Growth inhibition of human PC-3 cells assessed as cell growth at 1 uM incubated for 48 hrs by sulforhodamine B assay relative to control; details: read-out: Activity
HCT-15 = test: Growth inhibition of human HCT-15 cells assessed as cell growth at 0.1 uM incubated for 48 hrs by sulforhodamine B assay relative to control; details: read-out: Activity
A498 [8] = test: Growth inhibition of human A498 cells assessed as cell growth at 1 uM incubated for 48 hrs by sulforhodamine B assay relative to control; details: read-out: Activity; summary of the method: as §3
BT-549 = test: Growth inhibition of human BT-549 cells assessed as cell growth at 100 uM incubated for 48 hrs by sulforhodamine B assay relative to control; details: read-out: Activity
SF-295 [9] = test: Growth inhibition of human SF-295 cells assessed as cell growth at 100 uM incubated for 48 hrs by sulforhodamine B assay relative to control; details: read-out: Activity
NCI-H322M = test: Growth inhibition of human NCI-H322M cells assessed as cell growth at 100 uM incubated for 48 hrs by sulforhodamine B assay relative to control; details: read-out: Activity

Structure (SMILES): COc1cccc(NC(=O)c2sc3nc4c(cc3c2N)CN(Cc2ccccc2)CC4)c1
- GI50 (HT-29): 3.75 µM
- LC50 (HT-29): 56.2 µM
- TGI (HT-29): 15.2 µM
- growth at 1 µM (NCI/ADR-RES): 63%
- GI50 (NCI-H23): 7.18 µM
- LC50 (50% lethal concentration) (NCI-H23): > 100 µM
- TGI (NCI-H23): 49.2 µM
- growth at 100 µM (SR): -19%
- growth at 1 µM (Hs-578T): 72%
- growth at 0.01 µM (HOP-62): 80%
- growth at 100 µM (SN12C [1]): 16%
- GI50 (SN12C [2]): 11.2 µM
- TGI (SN12C [2]): > 100 µM
- CC50 (SN12C [2]): > 100 µM
- growth at 0.1 µM (MDA-MB-435): 91%
- GI50 (SF-295 [3]): 3.05 µM
- LC50 (concentration killing 50% of cells) (SF-295 [3]): 94.3 µM
- TGI (SF-295 [3]): 19.4 µM
- growth at 1 µM (NCI-H460): 92%
- GI50 (SK-MEL-2): 10.3 µM
- LC50 (SK-MEL-2): > 100 µM
- TGI (SK-MEL-2): 44.5 µM
- growth at 0.01 µM (SF-539 [4]): 86%
- growth at 0.01 µM (KM12): 100%
- growth at 0.01 µM (A498 [5]): 94%
- growth at 0.1 µM (MCF7): 87%
- growth at 1 µM (SNB-19): 82%
- growth at 0.1 µM (ACHN): 101%
- growth at 100 µM (SF-268): -40%
- growth at 100 µM (UACC-62): -34%
- growth at 0.1 µM (RXF 393): 95%
- growth at 0.01 µM (RPMI-8226): 98%
- growth at 100 µM (SF-539 [6]): -75%
- GI50 (COLO 205): 7.55 µM
- LC50 (concentration killing 50% of cells) (COLO 205): > 100 µM
- TGI (COLO 205): 54.5 µM
- growth at 1 µM (SF-539 [7]): 79%
- growth at 0.01 µM (SW-620): 100%
- growth at 0.1 µM (MDA-MB-231): 98%
- GI50 (LOX IMVI): 4.09 µM
- LC50 (LOX IMVI): > 100 µM
- TGI (LOX IMVI): 43.5 µM
- growth at 1 µM (SNB-75): 77%
- growth at 1 µM (PC-3): 73%
- growth at 0.1 µM (HCT-15): 95%
- growth at 1 µM (A498 [8]): 79%
- growth at 100 µM (BT-549): -32%
- growth at 100 µM (SF-295 [9]): -52%
- growth at 100 µM (NCI-H322M): 18%

Structure (SMILES): CN1CCc2nc3sc(C(N)=O)c(N)c3c(-c3cccs3)c2C1
- GI50 (HT-29): 3.11 µM
- LC50 (HT-29): > 100 µM
- TGI (HT-29): 70.9 µM
- growth at 1 µM (NCI/ADR-RES): 91%
- GI50 (NCI-H23): 2.87 µM
- LC50 (50% lethal concentration) (NCI-H23): > 100 µM
- TGI (NCI-H23): 12.6 µM
- growth at 100 µM (SR): -19%
- growth at 1 µM (Hs-578T): 91%
- growth at 0.01 µM (HOP-62): 101%
- growth at 100 µM (SN12C [1]): 6%
- GI50 (SN12C [2]): 2.69 µM
- TGI (SN12C [2]): > 100 µM
- CC50 (SN12C [2]): > 100 µM
- growth at 0.1 µM (MDA-MB-435): 95%
- GI50 (SF-295 [3]): 3.61 µM
- LC50 (concentration killing 50% of cells) (SF-295 [3]): > 100 µM
- TGI (SF-295 [3]): > 100 µM
- growth at 1 µM (NCI-H460): 108%
- GI50 (SK-MEL-2): 2.67 µM
- LC50 (SK-MEL-2): > 100 µM
- TGI (SK-MEL-2): 6.22 µM
- growth at 0.01 µM (SF-539 [4]): 102%
- growth at 0.01 µM (KM12): 103%
- growth at 0.01 µM (A498 [5]): 97%
- growth at 0.1 µM (MCF7): 107%
- growth at 1 µM (SNB-19): 104%
- growth at 100 µM (SF-268): 2%
- growth at 100 µM (UACC-62): -55%
- growth at 0.1 µM (RXF 393): 85%
- growth at 0.01 µM (RPMI-8226): 108%
- growth at 100 µM (SF-539 [6]): -39%
- GI50 (COLO 205): 1.43 µM
- LC50 (concentration killing 50% of cells) (COLO 205): 9.35 µM
- TGI (COLO 205): 3.66 µM
- growth at 1 µM (SF-539 [7]): 90%
- growth at 0.01 µM (SW-620): 105%
- growth at 0.1 µM (MDA-MB-231): 109%
- GI50 (LOX IMVI): 1.27 µM
- LC50 (LOX IMVI): > 100 µM
- TGI (LOX IMVI): > 100 µM
- growth at 1 µM (SNB-75): 99%
- growth at 1 µM (PC-3): 106%
- growth at 0.1 µM (HCT-15): 106%
- growth at 1 µM (A498 [8]): 96%
- growth at 100 µM (BT-549): -8%
- growth at 100 µM (SF-295 [9]): 4%
- growth at 100 µM (NCI-H322M): -1%
